This passage reports MIC results from ChEMBL document CHEMBL1131631, “Piperazinyl oxazolidinone antibacterial agents containing a pyridine, diazene, or triazene heteroaromatic ring” (1998).

Type in all cases: functional
Assay [1] deals with Staphylococcus aureus. In words: Minimum inhibitory concentration against Staphylococcus aureus UC9213. In short, it runs like this:
(§1)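 MIC in µg/mL. S. aureus UC 9213 is methicillin-susceptible, and S. aureus UC 6685 and S. epidermidis UC 12084 are methicillin-resistant. E. faecalis UC 9217 and S. pneumoniae UC 9912 were also tested.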

The subject of the next assay is Streptococcus pneumoniae. Briefly: Minimum inhibitory concentration Streptococcus pneumoniae UC9912. Summed up: as §1
Assay [2] deals with Staphylococcus aureus. Briefly: Minimum inhibitory concentration against Staphylococcus aureus UC6685. In short, it runs like this: as §1
The subject of a further assay is Enterococcus faecalis. In words: Minimum inhibitory concentration against Enterococcus faecalis UC9217. Summed up:
as §1

Assay [3] deals with Staphylococcus epidermidis. In words: Minimum inhibitory concentration against Staphylococcus epidermis UC12084. In short, it runs like this: as §1

Usually MIC stands for the lowest concentration that inhibits growth of the organism.

In brackets after ≈: the same amount, converted by molar mass.

`CC(=O)NC[C@H]1CN(c2ccc(N3CCN(c4nnc(Cl)c(C)c4C)CC3)c(F)c2)C(=O)O1`: the minimal inhibitory concentration (MIC) is more than 16 µg/mL in the assay with Staphylococcus aureus [1]; 2 µg/mL (≈ 4.19 µM) in the assay with Streptococcus pneumoniae; more than 16 µg/mL with Staphylococcus aureus [2]; more than 16 µg/mL against Enterococcus faecalis; 4 µg/mL (≈ 8.39 µM) in assay [3].

Turning to `CCCOc1nc(Cl)nc(N2CCN(c3ccc(N4C[C@H](CNC(C)=O)OC4=O)cc3F)CC2)n1`, the MIC turned out to be 16 µg/mL (≈ 31.5 µM) against Staphylococcus aureus [1]; 2 µg/mL (≈ 3.94 µM) against Streptococcus pneumoniae; 8 µg/mL (≈ 15.7 µM) against Staphylococcus aureus [2]; 8 µg/mL (≈ 15.7 µM) against Enterococcus faecalis; 8 µg/mL (≈ 15.7 µM) in assay [3].

For `CC(=O)NC[C@H]1CN(c2ccc(N3CCN(c4ccnc(C)c4)CC3)c(F)c2)C(=O)O1`, the MIC against Staphylococcus aureus [1] came to 4 µg/mL (≈ 9.36 µM); with Streptococcus pneumoniae, 0.25 µg/mL (≈ 0.585 µM); against Staphylococcus aureus [2], 2 µg/mL (≈ 4.68 µM); in the assay on Enterococcus faecalis, 2 µg/mL (≈ 4.68 µM); in assay [3], 0.5 µg/mL (≈ 1.17 µM).

With `CC(=O)NC[C@H]1CN(c2ccc(N3CCN(c4ccncc4)CC3)c(F)c2)C(=O)O1`, the MIC against Staphylococcus aureus [1] was 4 µg/mL (≈ 9.67 µM); against Streptococcus pneumoniae, less than 0.125 µg/mL; against Staphylococcus aureus [2] it was 2 µg/mL (≈ 4.84 µM); with Enterococcus faecalis, 2 µg/mL (≈ 4.84 µM); in assay [3], 0.5 µg/mL (≈ 1.21 µM).

In the case of `CC(=O)NC[C@H]1CN(c2ccc(N3CCN(c4ccnc5ccccc45)CC3)c(F)c2)C(=O)O1`, the MIC with Staphylococcus aureus [1] is 2 µg/mL (≈ 4.31 µM); with Streptococcus pneumoniae it was 0.25 µg/mL (≈ 0.539 µM); in the assay on Staphylococcus aureus [2], 2 µg/mL (≈ 4.31 µM); with Enterococcus faecalis it was 2 µg/mL (≈ 4.31 µM); in assay [3], 0.5 µg/mL (≈ 1.08 µM).

In the case of `CC(=O)NC[C@H]1CN(c2ccc(N3CCN(c4ccc5nc(C)c(C(C)=O)n5n4)CC3)c(F)c2)C(=O)O1`, the MIC with Staphylococcus aureus [1] stood at 4 µg/mL (≈ 7.85 µM); in the assay on Streptococcus pneumoniae, 0.5 µg/mL (≈ 0.981 µM); against Staphylococcus aureus [2], 4 µg/mL (≈ 7.85 µM); with Enterococcus faecalis, 4 µg/mL (≈ 7.85 µM); in assay [3], 1 µg/mL (≈ 1.96 µM).

`COc1nc(OC)nc(N2CCN(c3ccc(N4C[C@H](CNC(C)=O)OC4=O)cc3F)CC2)n1`: the MIC in the assay with Staphylococcus aureus [1] is 4 µg/mL (≈ 8.41 µM); with Streptococcus pneumoniae, 0.5 µg/mL (≈ 1.05 µM); in the assay on Staphylococcus aureus [2], 2 µg/mL (≈ 4.21 µM); in the assay with Enterococcus faecalis it was 1 µg/mL (≈ 2.1 µM); in assay [3], 1 µg/mL (≈ 2.1 µM).

With `CC(=O)NC[C@H]1CN(c2ccc(N3CCN(c4cccc(F)n4)CC3)c(F)c2)C(=O)O1`, the MIC in the assay on Staphylococcus aureus [1] is 2 µg/mL (≈ 4.64 µM); in the assay on Streptococcus pneumoniae it was 0.5 µg/mL (≈ 1.16 µM); with Staphylococcus aureus [2], 2 µg/mL (≈ 4.64 µM); with Enterococcus faecalis it was 2 µg/mL (≈ 4.64 µM); in assay [3] it was 1 µg/mL (≈ 2.32 µM).

For the compound `CC(=O)NC[C@H]1CN(c2ccc(N3CCN(c4nc(C)cc(C)c4C#N)CC3)c(F)c2)C(=O)O1`, the MIC against Staphylococcus aureus [1] was 4 µg/mL (≈ 8.57 µM); against Streptococcus pneumoniae it was 1 µg/mL (≈ 2.14 µM); against Staphylococcus aureus [2], 4 µg/mL (≈ 8.57 µM); with Enterococcus faecalis it was 4 µg/mL (≈ 8.57 µM); in assay [3], 2 µg/mL (≈ 4.29 µM).

Regarding `CC(=O)NC[C@H]1CN(c2ccc(N3CCN(c4nccc(C(F)(F)F)n4)CC3)c(F)c2)C(=O)O1`, the MIC in the assay with Staphylococcus aureus [1] is more than 16 µg/mL; with Streptococcus pneumoniae, 2 µg/mL (≈ 4.15 µM); with Staphylococcus aureus [2], more than 16 µg/mL; in the assay with Enterococcus faecalis, more than 16 µg/mL; in assay [3], 16 µg/mL (≈ 33.2 µM).

Turning to `CC(=O)NC[C@H]1CN(c2ccc(N3CCN(c4nc(F)c(F)cc4F)CC3)c(F)c2)C(=O)O1`, the MIC with Staphylococcus aureus [1] came out at 2 µg/mL (≈ 4.28 µM); against Streptococcus pneumoniae, 0.5 µg/mL (≈ 1.07 µM); in the assay with Staphylococcus aureus [2] it was 2 µg/mL (≈ 4.28 µM); with Enterococcus faecalis, 2 µg/mL (≈ 4.28 µM); in assay [3], 1 µg/mL (≈ 2.14 µM).

`CC(=O)NC[C@H]1CN(c2ccc(N3CCN(c4cc(NC(C)=O)c(Cl)nn4)CC3)c(F)c2)C(=O)O1`: the MIC was more than 16 µg/mL against Staphylococcus aureus [1]; 4 µg/mL (≈ 7.91 µM) with Streptococcus pneumoniae; more than 16 µg/mL against Staphylococcus aureus [2]; more than 16 µg/mL with Enterococcus faecalis; 16 µg/mL (≈ 31.6 µM) in assay [3].

With `CC(=O)NC[C@H]1CN(c2ccc(N3CCN(c4cccc(C)n4)CC3)c(F)c2)C(=O)O1`, the minimum inhibitory concentration (MIC) against Staphylococcus aureus [1] turned out to be 4 µg/mL (≈ 9.36 µM); with Streptococcus pneumoniae, 0.5 µg/mL (≈ 1.17 µM); with Staphylococcus aureus [2], 2 µg/mL (≈ 4.68 µM); against Enterococcus faecalis, 2 µg/mL (≈ 4.68 µM); in assay [3], 2 µg/mL (≈ 4.68 µM).

For the compound `CC(=O)NC[C@H]1CN(c2ccc(N3CCN(c4cc(N)nc(N)n4)CC3)c(F)c2)C(=O)O1`, the MIC with Staphylococcus aureus [1] is 8 µg/mL (≈ 18 µM); against Streptococcus pneumoniae, less than 0.5 µg/mL; against Staphylococcus aureus [2] it was 4 µg/mL (≈ 9 µM); against Enterococcus faecalis, 2 µg/mL (≈ 4.5 µM); in assay [3], 1 µg/mL (≈ 2.25 µM).
